Rows were chosen to be rich in hits. Some 3% of all compounds tested hit in one or more screens of this group.
SR-BI DiI inh = blocks mouse SR-BI lipid uptake from DiI-HDL; Q61009; ldlA[mSR-BI] CHO cells, DiI-HDL uptake fluorescence, 3 h; inhibition, % at 12.5 µM; 320,000 tested, 0.96% active;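 active = mean replicate inhibition of at least 70% and a set share of replicates each scoring 70 or more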;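 also: 0% = median of neutral control wells and 100% = median of positive control wells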
Target sequence (Q61009 whole entry, looked up): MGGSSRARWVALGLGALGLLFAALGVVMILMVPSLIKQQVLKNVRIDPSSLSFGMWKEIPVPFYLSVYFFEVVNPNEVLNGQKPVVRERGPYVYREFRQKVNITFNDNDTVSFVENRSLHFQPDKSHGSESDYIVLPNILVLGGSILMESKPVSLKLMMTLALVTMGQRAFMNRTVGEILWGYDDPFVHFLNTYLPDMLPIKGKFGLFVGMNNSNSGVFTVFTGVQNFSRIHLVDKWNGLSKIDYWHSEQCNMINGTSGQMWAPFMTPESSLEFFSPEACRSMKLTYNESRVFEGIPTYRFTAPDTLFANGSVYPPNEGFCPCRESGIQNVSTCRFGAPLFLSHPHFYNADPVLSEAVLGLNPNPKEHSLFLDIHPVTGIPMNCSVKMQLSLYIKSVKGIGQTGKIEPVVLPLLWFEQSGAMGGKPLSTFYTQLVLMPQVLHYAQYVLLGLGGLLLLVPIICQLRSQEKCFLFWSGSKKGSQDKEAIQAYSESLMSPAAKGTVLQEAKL
ANO1 activ = activators or potentiators of mouse TMEM16A chloride channel | 340,000 tested, 0.3% active | HEK293 TMEM16A/YFP-H148Q/I152L, iodide quench fluorescence; active compounds read low | Q8BHY3 | B-score at 10 µM;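 active = fluorescence-ratio B-score plate-corrected deviation score at least 3 library SD below zero, with starting fluorescence score within 5 deviations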;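 also: channel opened by trigger with iodide after compound preincubation; score built on the fluorescence ratio of max minus min over baseline; more negative score means more quench and so TMEM16A activation or potentiation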
Kir21 inh = Kir2.1 (mouse) channel inhibition. HEK293-Kir2.1, FluxOR thallium flux fluorescence; active compounds read low. P35561. B-score at 10 µM. AID 1672. 310,000 tested, 0.85% active;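 active = fluorescence ratio B-score at or below minus 3 SD of library scores, with starting-brightness B-score within 2 SD, cut at about -4.2 in these data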;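 also: channel flux triggered by added potassium and thallium sulfate stimulus; B-score of peak minus minimum fluorescence over baseline after thallium stimulus; more negative B-score means stronger Kir2.1 block with less thallium influx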
SR-BI uptake up = enhances SR-BI lipid uptake from DiI-HDL; CHO ldlA[mSR-BI] cells, DiI-HDL uptake fluorescence, 3 h; 100 = double the neutral-control signal; activation, % at 12.5 µM; 320,000 tested, 0.096% active;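 active = mean replicate activation of at least 60% and every replicate at or above 60%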;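 also: 0% = median plate neutral-control signal and 100% = twice that signal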
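Assay system: LDL receptor-deficient CHO ldlA cells overexpressing murine SR-BI / Medium: BSA-supplemented, HEPES-buffered Ham's F12, pH 7.4 / Probe or stimulus: DiI-labelled HDL at 10 µg/mL final / Timing: compound with DiI-HDL co-incubation, 3 h at 37 °C / Technique: bottom-read cell fluorescence after medium removal, ex 550/em 595 nm / Measure: HDL uptake via cellular fluorescence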
DNA FID counter = counter-screen for HCV NS3 helicase inhibitors: DNA intercalator displacement; DNA fluorescent intercalator displacement, fluorescence; inhibition, % at 7.9 µM; 290,000 tested, 0.17% active; AID 1845; in the data active = inhibition above about 37%;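 also: 0% = vehicle and 100% = reference compound; higher means more ethidium bromide displaced from hairpin DNA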
ANO1 block = inhibitors of mouse TMEM16A calcium-activated chloride channel; Q8BHY3; HEK293 TMEM16A/YFP iodide influx fluorescence, ionomycin; normalized B-score (activity score, 25-100; higher = stronger inhibition) at 10 µM; 310,000 tested, 1.2% active;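 active = ratio plate-corrected score three or more library SD toward inhibition, starting fluorescence score within five deviations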;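 also: score derived from kinetic fluorescence span divided by baseline fluorescence per well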
TMEM16A reconf = re-confirmation of mouse TMEM16A chloride channel inhibitors; shares compounds with ANO1 block; HEK293 TMEM16A/YFP-H148Q, iodide quench fluorescence; ionomycin added to raise cell calcium; inhibition, % at 10 µM; 2,300 tested, 39% active;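 active = mean duplicate percent inhibition, scaled so buffer wells are 0 and the reference blocker 100, over three buffer SD above buffer mean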
HEK293 Ca mobil = alters calcium mobilization in TMEM16A HEK293 cells, counter-screen; shares compounds with ANO1 block; TMEM16A/YFP HEK293, Fluo4 calcium mobilization; calcium response (% of ionomycin), % at 10 µM; 2,300 tested, 2% active; AID 652231;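 active = duplicate-averaged calcium signal over 20% of the ionomycin maximum, relative to buffer baseline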;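 also: each well's signal is peak minus trough fluorescence divided by its pre-addition baseline; 0% = buffer wells and 100% = ionomycin wells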
Parental YFP cnt = parental YFP-HEK293 iodide quench counter-screen activity. shares compounds with ANO1 block. ionomycin. YFP ratio F(max-min)/F0 at 10 µM. 2,300 tested, under 10 active;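 active = yellow fluorescent protein signal ratio exceeding the buffer control mean by over 5 SD of those controls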;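 also: ratio is mean of duplicate wells from kinetic YFP trace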
ClC-1 inh = rat ClC-1 inhibition, TMEM16A specificity screen. 2,300 tested, under 10 active. shares compounds with ANO1 block. AID 652236. CHO ClC-1-YFP, iodide influx fluorescence quench; iodide control reads 0, buffer control 100. ratio percent, % at 10 µM;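 active = duplicate-mean ratio percent above the mean of iodide-only control wells, which defines zero, plus 5 of their SD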;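 also: higher percent means stronger block of ClC-1 iodide influx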
* marks the source's active call; other numbers are inactive results; i = inactive; nt = no result shown.

SMILES	SR-BI DiI inh	ANO1 activ	Kir21 inh	SR-BI uptake up	DNA FID counter	ANO1 block	TMEM16A reconf	HEK293 Ca mobil	Parental YFP cnt	ClC-1 inh
COCCCNC(=O)c1cc2c(=O)n3cc(C)ccc3nc2nc1NCC1CCCO1 (stereo unspecified)	nt	nt	1	nt	-6	i	nt	nt	nt	nt
O=C(N/N=C/c1cccc(Oc2ccccc2)c1)c1cccc(Br)c1	12	i	0.02	-12	-10	i	nt	nt	nt	nt
COc1ccc(OC)c(-c2cc(C3CCN(c4cc(Cl)nc(N)n4)CC3)[nH]n2)c1	21	i	3.3	-21	-29	100*	i	i	-1.2	-20
O=C(Cn1nc(-c2ccccc2)c2ccccc2c1=O)NCC1CCCO1 (stereo unspecified)	-2	i	0.16	2	-13	i	nt	nt	nt	nt
Cc1csc(Sc2nc3c(c(=O)[nH]c(=O)n3C)n2Cc2ccccc2Cl)n1	-16	i	-1.2	16	2	i	nt	nt	nt	nt
CC1CC(C)(C)CC2(C1)NC(=O)N(CC(=O)N(C)Cc1nc3ccccc3c(=O)[nH]1)C2=O (stereo unspecified)	-8	i	nt	8	nt	nt	nt	nt	nt	nt
COc1ccc(C)cc1NC(=O)CSc1nc2ccccc2nc1N1CCCC1	-7	i	0.98	7	-19	i	nt	nt	nt	nt
CCCc1cc(Nc2cccc(OC)c2)n2ncnc2n1	5	i	0.87	-5	-12	100*	i	i	-1	-7
CC(=O)c1ccc(OC(=O)COc2ccccc2Cl)cc1	-24	i	0.03	24	-4	i	nt	nt	nt	nt
COc1ccc(CNC(=O)[C@@H](NC(=O)C2CCN(C(=O)[C@@H]3CCCN3C(=O)OC(C)(C)C)CC2)C(C)C)cc1	-18	i	-1.6	18	-33	i	nt	nt	nt	nt
O=C(C1CCC(CNS(=O)(=O)c2ccccc2)CC1)N1CCOCC1 (stereo unspecified)	-23	i	0.03	23	-11	25*	i	i	-1	-8
CC(=O)N1c2ccc(S(=O)(=O)NCC3CCC(C(=O)Nc4cccc(C)n4)CC3)cc2CC1C (stereo unspecified)	56	i	0.02	-56	-46	i	nt	nt	nt	nt
O=C(Nc1nc(-c2ccc(F)cc2)cs1)C1CCN(C(=O)c2ccc(F)cc2)CC1	37	i	1.1	-37	nt	25*	18%*	i	-1.1	-16
Cc1cccc(-n2ncc3c2CCCC3NC(=O)C2CCOCC2)c1C (stereo unspecified)	-13	i	0.64	13	-25	i	nt	nt	nt	nt
CCCc1nnc(NC(=O)CCC(=O)N2CCC(Cc3ccccc3)CC2)s1	-11	i	0.18	11	-38	i	nt	nt	nt	nt
O=CNn1cnc2c(oc3nc(-c4ccccc4)cc(-c4ccco4)c32)c1=O	23	i	-1.5	-23	-4	25*	18%*	i	-0.92	0
CCCCSc1nc(C)cc(C)c1S(=O)(=O)c1ccccc1C	nt	i	-1.3	nt	2	100*	22%*	i	-1	-8
CC1CCN(C(=O)c2cc(-c3ccc4c(c3)OCO4)on2)CC1	-2	i	0.45	2	-31	i	i	i	-0.94	2
COc1ccccc1C1=NOC(Cn2c(NCC3CCCO3)nc3c2c(=O)n(C)c(=O)n3C)C1 (stereo unspecified)	14	i	0.93	-14	-26	i	i	i	-1	-10
NC(=O)C1CCN(C(=O)CCC(=O)c2cccs2)CC1	-36	i	nt	36	nt	nt	nt	nt	nt	nt
CC(=O)Nc1ccc(S(=O)(=O)C(C#N)c2nc3ccccc3nc2NCCCO)cc1 (stereo unspecified)	-6	i	0.07	6	4	i	nt	nt	nt	nt
Cc1nc(N)sc1-c1csc(Nc2ccc(Cl)cn2)n1	9	i	0.49	-9	-5	25*	26%*	i	-0.95	-2
Cc1ccc(C)c(N2CCN(c3ncccc3[N+](=O)[O-])CC2)c1	4	i	-0.29	-4	-4	i	nt	nt	nt	nt
Cn1nc(C(F)(F)F)c(C#N)c1N1CCN(c2ccccc2)CC1	32	i	-0.42	-32	-8	i	nt	nt	nt	nt
Cc1ccc(C(C(=O)NC2CCCC2)N(C(=O)CNC(=O)c2ccco2)c2ccccc2)o1 (stereo unspecified)	nt	i	0.6	nt	-30	i	nt	nt	nt	nt
SMILES	SR-BI DiI inh	ANO1 activ	Kir21 inh	SR-BI uptake up	DNA FID counter	ANO1 block	TMEM16A reconf	HEK293 Ca mobil	Parental YFP cnt	ClC-1 inh
CCOCC(=O)Nc1cc(C(F)(F)F)ccc1Oc1cccc(Br)c1	7	i	0.6	-7	-9	25*	18%*	i	-1.1	-9
Cc1ccc2[nH]c3c(NCc4ccco4)ncnc3c2c1	-5	i	0.09	5	9	25*	22%*	i	-1.1	-20
Cc1cccc(Cn2c(Sc3nc(C)cs3)nc3c2c(=O)[nH]c(=O)n3C)c1	1	i	1.1	-1	-12	100*	i	i	-1	-12
CCC1c2ccc(C)n2CCN1C(=O)Nc1ccccc1C(=O)OC (stereo unspecified)	nt	i	1.4	nt	-6	i	i	i	-1.1	-14
COc1ccc(-c2nc3n(c(=O)c2C#N)CCS3)cc1	-1	i	-1.2	1	0	i	nt	nt	nt	nt
COc1ccc(/C=C2/CCc3ccccc3C2=O)cc1OC	-22	i	0	22	-23	i	nt	nt	nt	nt
COc1ccccc1CCC(=O)OCC(=O)c1c(N)n(CC(C)C)c(=O)n(C)c1=O	-9	i	-1.2	9	nt	i	nt	nt	nt	nt
O=C(Nc1ccc(Nc2ccncc2)cc1)c1ccc(Nc2ccnc3ccc([N+](=O)[O-])cc23)cc1[N+](=O)[O-]	49	i	3.1	-49	32	25*	i	i	-0.99	-4
CCOC(=O)c1ccc(NC(=O)CCc2ccc(CC)o2)cc1	20	i	2.7	-20	-16	100*	i	i	-1.1	-8
COc1ccc(NS(=O)(=O)c2ccc(OC)c(N(C)S(=O)(=O)c3ccc(Cl)cc3)c2)cc1	16	i	0.54	-16	-19	100*	i	i	-1.1	-18
COCCCN1C(=O)c2[nH]nc(-c3ccccc3O)c2C1c1cccc(Cl)c1 (stereo unspecified)	39	i	-0.19	-39	-35	i	nt	nt	nt	nt
CCOC(=O)C1=C(COC(=O)COc2ccccc2C(C)C)NC(=O)NC1C (stereo unspecified)	-15	i	nt	15	nt	nt	nt	nt	nt	nt
